Assay results as given in ChEMBL document CHEMBL4033786, “Discovery of Novel 1-Cyclopentenyl-3-phenylureas as Selective, Brain Penetrant, and Orally Bioavailable CXCR2 Antagonists” (J Med Chem, 2018).

Experiments:
[1] = Elimination half life in dog at 0.85 mg/kg, iv measured up to 4 hrs post dose; type: ADME, organism-based, Canis lupus familiaris; settings: in vivo, read-out: beta t1/2 (converted)
[2] = target: C-X-C chemokine receptor type 6 (Homo sapiens, UniProt O00574); assay: Antagonist activity at CXCR6 (unknown origin)
Chain of C-X-C chemokine receptor type 6 (O00574 whole entry): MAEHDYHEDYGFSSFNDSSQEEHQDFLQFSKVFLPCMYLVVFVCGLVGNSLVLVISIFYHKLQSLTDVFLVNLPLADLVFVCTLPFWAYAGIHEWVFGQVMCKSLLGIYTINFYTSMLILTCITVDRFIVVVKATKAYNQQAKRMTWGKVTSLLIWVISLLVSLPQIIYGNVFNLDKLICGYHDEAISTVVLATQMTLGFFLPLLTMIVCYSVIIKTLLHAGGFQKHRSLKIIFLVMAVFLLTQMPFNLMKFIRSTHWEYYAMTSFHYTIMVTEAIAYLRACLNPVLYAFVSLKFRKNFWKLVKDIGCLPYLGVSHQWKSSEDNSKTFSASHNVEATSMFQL
Method in brief: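 β-arrestin assays run in both agonist and antagonist modes across a panel of 18 CXC and CC chemokine receptors.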

[3] = Cmax in dog at 1.29 mg/kg, po measured up to 4 hrs post dose; type: ADME, organism-based, Canis lupus familiaris; design: dose 1.29 mg/kg, route oral; settings: in vivo

In the case of `CC1=CCC[C@H]1NC(=O)Nc1ccc(Cl)c(S(=O)(=O)[C@@]2(C)CCOC2)c1O`, the half-life [1] is reported as 3.6 h, the IC50 [2] is reported as over 10 µM and the Cmax [3] is reported as 728 ng/mL.
